Measurements taken from ChEMBL document CHEMBL1122643, “Alpha-adrenoreceptor reagents. 2. Effects of modification of the 1,4-benzodioxan ring system on alpha-adrenoreceptor activity” (J Med Chem, 1984).
The source made the active and inactive calls. The calls are words filed in the database; no cut-off is given here.

Key:
[1] = target: T1, Adrenergic receptor alpha-1 (Rattus norvegicus) (UniProt P15823+P23944+P43140); assay: Agonism at Alpha-1 adrenoceptor determined in rat anococcygeus preparation; Inactive.; type: functional
Method in brief: (§1)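 Isolated tissue agonist test, potency compared directly with the standard in the same experiment. Standard dose-response curves were run before and after the test compound's curve. Rat anococcygeus (male Sprague-Dawley, 200-250 g; Krebs, 30 °C, 95% O2/5% CO2) was compared with phenylephrine. Field-stimulated mouse vas deferens (0.1 Hz, Mg-free Krebs, 30 °C) was compared with clonidine.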

[2] = target: T2, Alpha-2 adrenergic receptor (Mus musculus) (UniProt P30545+Q01338+Q01337); assay: Presynaptic alpha-2 adrenergic receptor from mouse vas deferens agonistic activity relative to clonidine = 1.; type: functional, tissue-based; method in brief: as §1
T2 sequence (P30545 whole entry, looked up): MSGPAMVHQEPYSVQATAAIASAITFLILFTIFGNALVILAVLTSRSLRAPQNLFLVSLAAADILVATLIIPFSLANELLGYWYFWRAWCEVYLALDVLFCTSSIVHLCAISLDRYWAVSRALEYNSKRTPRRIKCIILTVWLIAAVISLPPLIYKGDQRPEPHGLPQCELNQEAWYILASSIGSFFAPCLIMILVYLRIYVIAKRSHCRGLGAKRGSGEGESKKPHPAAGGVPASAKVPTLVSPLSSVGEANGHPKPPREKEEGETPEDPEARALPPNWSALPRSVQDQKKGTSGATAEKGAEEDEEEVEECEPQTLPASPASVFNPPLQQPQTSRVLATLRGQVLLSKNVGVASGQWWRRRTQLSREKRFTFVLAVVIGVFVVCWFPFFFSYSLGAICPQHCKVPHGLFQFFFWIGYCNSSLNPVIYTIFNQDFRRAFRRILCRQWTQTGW
T2 sequence (Q01337 whole entry, looked up): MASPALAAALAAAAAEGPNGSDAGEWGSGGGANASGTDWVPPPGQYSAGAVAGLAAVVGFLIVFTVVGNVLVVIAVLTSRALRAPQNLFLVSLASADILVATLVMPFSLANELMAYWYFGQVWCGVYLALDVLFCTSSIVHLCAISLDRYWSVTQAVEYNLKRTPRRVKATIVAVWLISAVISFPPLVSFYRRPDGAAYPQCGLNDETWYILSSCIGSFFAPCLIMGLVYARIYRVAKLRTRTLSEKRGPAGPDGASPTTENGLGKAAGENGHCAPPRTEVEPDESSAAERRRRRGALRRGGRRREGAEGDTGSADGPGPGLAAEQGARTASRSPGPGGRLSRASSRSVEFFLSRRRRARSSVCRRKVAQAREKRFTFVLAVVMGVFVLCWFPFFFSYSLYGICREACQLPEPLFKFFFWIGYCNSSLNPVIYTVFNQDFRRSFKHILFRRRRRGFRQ
T2 sequence (Q01338 whole entry, looked up): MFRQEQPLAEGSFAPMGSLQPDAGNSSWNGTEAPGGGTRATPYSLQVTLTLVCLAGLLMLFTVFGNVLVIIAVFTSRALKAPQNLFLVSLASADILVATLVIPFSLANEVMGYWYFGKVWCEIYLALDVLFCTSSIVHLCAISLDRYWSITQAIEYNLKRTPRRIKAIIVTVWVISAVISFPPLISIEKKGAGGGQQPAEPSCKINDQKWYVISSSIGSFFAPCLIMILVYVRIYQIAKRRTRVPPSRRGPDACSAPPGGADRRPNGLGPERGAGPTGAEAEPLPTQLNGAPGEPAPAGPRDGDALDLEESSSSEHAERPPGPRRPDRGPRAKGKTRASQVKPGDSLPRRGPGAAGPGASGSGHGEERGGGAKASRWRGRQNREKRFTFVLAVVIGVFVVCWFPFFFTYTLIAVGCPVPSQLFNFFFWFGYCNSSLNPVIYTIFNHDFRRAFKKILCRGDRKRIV

[3] = target: T1, Adrenergic receptor alpha-1 (Rattus norvegicus); assay: In vitro inhibition of the contractile effect of phenylephrine on the isolated rat anococcygeus; potency relative to idazoxan.; type: functional
[4] = Selectivity between pre- and post-synaptic sites of action.; type: functional
[5] = target: T2, Alpha-2 adrenergic receptor (Mus musculus); assay: Ability to antagonize the inhibitory effect of clonidine on the mouse vas deferens is the presynaptic alpha-2 adrenergic receptor antagonist potency relative to idazoxan = 1.; type: functional, tissue-based
Method in brief: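 Male adult mouse vasa deferentia (MFI >30 g), 0.5 g initial tension, Mg-free Krebs, 30 °C, 95% O2/5% CO2. Field stimulation at 0.1 Hz, 3-ms pulses, 100-140 V set to give ~100-mg twitch, recorded isometrically.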

[6] = target: T1, Adrenergic receptor alpha-1 (Rattus norvegicus); assay: Agonism in vitro at Alpha-1 adrenoceptor determined in rat anococcygeus preparation.; type: functional; method in brief: as §1
[7] = target: T2, Alpha-2 adrenergic receptor (Mus musculus); assay: Presynaptic alpha-2 adrenergic receptor agonistic activity in mouse vas deferens relative to clonidine; type: functional, tissue-based; method in brief: as §1
[8] = target: T1, Adrenergic receptor alpha-1 (Rattus norvegicus); assay: In vitro inhibition of the contractile effect of phenylephrine on the isolated rat anococcygeus; potency relative to idazoxan; Inactive.; type: functional

Row | Compound | Agonist potency [1] | Agonist potency [2] | Antagonist potency [3] | Ratio [4] | Antagonist potency [5] | Agonist potency [6] | Agonist potency [7] | Antagonist potency [8]
1 | Cc1ccc2c(c1)OC(C1=NCCN1)C2 (centres undefined) | inactive | inactive | 2.25 | 0.2 | 0.46 | – | – | –
2 | Brc1ccc2c(c1)CC(C1=NCCN1)O2 (centres undefined) | – | – | – | – | 0.2 | 0.026 | < 0.001 | inactive
3 | Clc1cccc2c1CC(C1=NCCN1)O2 (centres undefined) | – | inactive | – | – | 2 | 1 | – | inactive
4 | Oc1ccc2c(c1)OC(C1=NCCN1)C2 (centres undefined) | – | – | – | – | 0.04 | 1.5 | 0.02 | inactive
5 | Cc1ccc2c(c1)CC(C1=NCCN1)O2 (centres undefined) | inactive | inactive | 2.25 | 0.44 | 1 | – | – | –
6 | Cc1cc2c(cc1C)OC(C1=NCCN1)C2 (centres undefined) | inactive | inactive | 0.9 | 0.8 | 0.7 | – | – | –
7 | CC1(C2=NCCN2)Oc2ccccc2O1 | – | inactive | 0.01 | 0.1 | 0.001 | 0.05 | – | –
8 | c1ccc2c(c1)OCCC(C1=NCCN1)O2 (centres undefined) | – | inactive | – | – | 0.04 | < 0.0005 | – | inactive
9 | c1ccc2sc(C3=NCCN3)cc2c1 | inactive | inactive | 0.05 | 0.02 | 0.001 | – | – | –
10 | c1ccc2c(c1)OC(C1=NCCN1)O2 | – | inactive | – | – | 0.001 | 0.005 | – | inactive
11 | COc1ccc2c(c1)OC(C1=NCCN1)C2 (centres undefined) | inactive | inactive | 0.35 | 0.2 | 0.07 | – | – | –
12 | Cc1cc(C)c2c(c1)CC(C1=NCCN1)O2 (centres undefined) | – | inactive | – | – | 0.3 | 0.03 | – | inactive
13 | c1ccc2c(c1)CC(C1=NCCN1)CO2 (centres undefined) | inactive | inactive | 1 | 0.01 | 0.01 | – | – | –
14 | c1ccc2c(c1)CC(C1=NCCN1)S2 (centres undefined) | inactive | – | 0.69 | 0.14 | 0.1 | – | 0.001 | –
15 | Fc1ccc2c(c1)CC(C1=NCCN1)O2 (centres undefined) | inactive | inactive | 5.6 | 0.2 | 1.07 | – | – | –
16 | COc1cccc2c1OC(C1=NCCN1)C2 (centres undefined) | – | inactive | – | – | 0.07 | 0.3 | – | inactive
17 | c1ccc(CCC2(C3=NCCN3)Cc3ccccc3O2)cc1 (centres undefined) | inactive | inactive | 0.07 | 1 | 0.07 | – | – | –
18 | CC1c2ccccc2OC1C1=NCCN1 (centres undefined) | inactive | inactive | 0.1 | 0.3 | 0.03 | – | – | –
19 | c1ccc2c(c1)CCC(C1=NCCN1)O2 (centres undefined) | inactive | inactive | 1 | 0.01 | 0.01 | – | – | –
20 | Oc1cccc2c1OC(C1=NCCN1)C2 (centres undefined) | – | inactive | – | – | 0.04 | 0.24 | – | inactive
21 | CC(=O)c1ccc2c(c1)CC(C1=NCCN1)O2 (centres undefined) | – | inactive | – | – | 0.003 | 0.02 | – | inactive
22 | c1ccc2oc(C3=NCCN3)cc2c1 | – | – | – | – | 0.01 | < 0.001 | < 0.0003 | –
